# Data as given in ChEMBL document CHEMBL1140875, “DNA photocleavage by porphyrin-polyamine conjugates” (Bioorg Med Chem, 2009).
# Activity calls are given as the source filed them. The calls are words filed in the database; no cut-off is given here.
# Columns and labels:
# Escherichia coli [1] = assay: Induction of DNA photocleavage activity in Escherichia coli pBR322 plasmid assessed as supercoiled DNA form at 10 uM after 120 mins irradiation at 2.5 mW/cm2 by gel electrophoresis
# How it was run: (§1)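 Supercoiled pBR322 (0.25 µg in 10 µL) in 3 mM Tris–HCl, 0.3 mM EDTA, pH 8.0 at 25 °C, with 10 µM porphyrin. White light at 2.5 mW/cm2 from an 18 W lamp 4 cm away, for 15–120 min. Controls without porphyrin and/or without light. Products run on 0.7% non-denaturing agarose, SYBRsafe stain, transilluminator at 312 nm. Supercoiled, nicked and linear forms quantified as %.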
# Escherichia coli [2] = assay: Induction of DNA photocleavage activity in Escherichia coli pBR322 plasmid assessed as supercoiled DNA form at 10 uM by gel electrophoresis
# Escherichia coli [3] = assay: Induction of DNA photocleavage activity in Escherichia coli pBR322 plasmid assessed as linear DNA form at 10 uM after 120 mins irradiation at 2.5 mW/cm2 by gel electrophoresis; how it was run: as §1
# Escherichia coli [4] = assay: Induction of DNA photocleavage activity in Escherichia coli pBR322 plasmid assessed as nicked DNA form at 10 uM after 120 mins irradiation at 2.5 mW/cm2 by gel electrophoresis; how it was run: as §1
# [5] = Photostability assessed as residual absorbance at 2.5 mW/cm2 irradiation for 15 mins; assay type: physicochemical; details: read-out: Stability
# DNA = assay: Binding affinity to calf thymus DNA at 4 uM in phosphate buffer of pH 7.4 by UV-vis spectroscopy; assay type: nucleic-acid assay; details: Bos taurus
# How it was run: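 Porphyrin held at 4 × 10^-6 M in PBS pH 7.4 and read by UV–vis at the Soret maximum. Calf thymus DNA titrated in at base-pair concentrations from 1.2 × 10^-6 to 1.2 × 10^-5 M, base pair/porphyrin ratio 0.2 to 3. Change in the Soret band followed.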
# [6] = Lipophilicity, log P of the compound; assay type: physicochemical; details: octanol/water
# How it was run: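 1-Octanol/water partition at 25 °C with equal 3 mL phases and dye at 300 µM. Mixture vortexed and centrifuged. Aqueous and organic aliquots each diluted into MeOH, and dye concentration in each phase measured by absorption spectroscopy.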
# Escherichia coli [7] = assay: Induction of DNA photocleavage activity in Escherichia coli pBR322 plasmid assessed as nicked DNA form at 10 uM after 60 mins irradiation at 2.5 mW/cm2 by gel electrophoresis in presence of sodium azide
# How it was run: (§2)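 pBR322 (0.25 µg) in 3 mM Tris–HCl, 0.3 mM EDTA, pH 8.0 with 10 µM porphyrin, irradiated 60 min in the presence of 100 mM sodium azide (singlet oxygen quencher) or 100 mM mannitol (hydroxyl radical scavenger). Controls without porphyrin, ± irradiation, with each additive. Read-out by agarose gel electrophoresis.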
# Escherichia coli [8] = assay: Induction of DNA photocleavage activity in Escherichia coli pBR322 plasmid assessed as supercoiled DNA form at 10 uM after 60 mins irradiation at 2.5 mW/cm2 by gel electrophoresis in presence of mannitol; how it was run: as §2
# Escherichia coli [9] = assay: Induction of DNA photocleavage activity in Escherichia coli pBR322 plasmid assessed as nicked DNA form at 10 uM after 60 mins irradiation at 2.5 mW/cm2 by gel electrophoresis; how it was run: as §1
# [10] = Induction of singlet oxygen production at 1 uM after irradiation at 10 mW/cm2 in presence of 1,3-diphenylisobenzofuran; assay type: physicochemical
# How it was run: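 Photosensitizer at 10^-6 M with DPBF at 6 × 10^-5 M in DMF/H2O (9/1). Illuminated at room temperature for 30 min with two 30 W white bulbs, 10 mW/cm2. DPBF absorbance decay read at 415 nm every 3 min.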
# [11] = Photostability assessed as residual absorbance at 2.5 mW/cm2 irradiation for 30 mins; assay type: physicochemical; details: read-out: Stability
# [12] = Photostability assessed as residual absorbance at 2.5 mW/cm2 irradiation for 60 mins; assay type: physicochemical; details: read-out: Stability
# Escherichia coli [13] = assay: Induction of DNA photocleavage activity in Escherichia coli pBR322 plasmid assessed as nicked DNA form at 10 uM after 15 mins irradiation at 2.5 mW/cm2 by gel electrophoresis; how it was run: as §1
# Escherichia coli [14] = assay: Induction of DNA photocleavage activity in Escherichia coli pBR322 plasmid assessed as supercoiled DNA form at 10 uM after 90 mins irradiation at 2.5 mW/cm2 by gel electrophoresis; how it was run: as §1
# Escherichia coli [15] = assay: Induction of DNA photocleavage activity in Escherichia coli pBR322 plasmid assessed as nicked DNA form at 10 uM after 90 mins irradiation at 2.5 mW/cm2 by gel electrophoresis; how it was run: as §1
# Escherichia coli [16] = assay: Induction of DNA photocleavage activity in Escherichia coli pBR322 plasmid assessed as nicked DNA form at 10 uM by gel electrophoresis; how it was run: as §1
# Escherichia coli [17] = assay: Induction of DNA photocleavage activity in Escherichia coli pBR322 plasmid assessed as supercoiled DNA form at 10 uM after 15 mins irradiation at 2.5 mW/cm2 by gel electrophoresis; how it was run: as §1
# Escherichia coli [18] = assay: Induction of DNA photocleavage activity in Escherichia coli pBR322 plasmid at 10 uM after irradiation for 2 hrs by gel electrophoresis
# [19] = Photostability assessed as residual absorbance at 2.5 mW/cm2 irradiation for 45 mins; assay type: physicochemical; details: read-out: Stability
# Escherichia coli [20] = assay: Induction of DNA photocleavage activity in Escherichia coli pBR322 plasmid assessed as supercoiled DNA form at 10 uM after 60 mins irradiation at 2.5 mW/cm2 by gel electrophoresis; how it was run: as §1
# Escherichia coli [21] = assay: Induction of DNA photocleavage activity in Escherichia coli pBR322 plasmid assessed as supercoiled DNA form at 10 uM after 30 mins irradiation at 2.5 mW/cm2 by gel electrophoresis; how it was run: as §1
# Escherichia coli [22] = assay: Induction of DNA photocleavage activity in Escherichia coli pBR322 plasmid assessed as supercoiled DNA form at 10 uM after 60 mins irradiation at 2.5 mW/cm2 by gel electrophoresis in presence of sodium azide; how it was run: as §2
# Escherichia coli [23] = assay: Induction of DNA photocleavage activity in Escherichia coli pBR322 plasmid assessed as nicked DNA form at 10 uM after 60 mins irradiation at 2.5 mW/cm2 by gel electrophoresis in presence of mannitol; how it was run: as §2
# Escherichia coli [24] = assay: Induction of DNA photocleavage activity in Escherichia coli pBR322 plasmid assessed as nicked DNA form at 10 uM after 30 mins irradiation at 2.5 mW/cm2 by gel electrophoresis; how it was run: as §1
# Escherichia coli [25] = assay: Induction of DNA photocleavage activity in Escherichia coli pBR322 plasmid assessed as linear DNA form at 10 uM after 90 mins irradiation at 2.5 mW/cm2 by gel electrophoresis; how it was run: as §1
smiles,measurement,setting,value
C=CC1=C(C)c2cc3[nH]c(cc4nc(cc5[nH]c(cc1n2)c(C)c5CCC(=O)NCCCCC(=O)N(CCCN)CCCCN)C(CCC(=O)NCCCCC(=O)N(CCCN)CCCCN)=C4C)c(C)c3C=C,Activity,Escherichia coli [1],5%
same,Activity,Escherichia coli [2],78%
same,Activity,Escherichia coli [3],4%
same,Activity,Escherichia coli [4],90%
same,remaining at 0.25 h,[5],100%
same,Activity,DNA,Active
same,logP,[6],-0.12
same,Activity,Escherichia coli [7],42%
same,Activity,Escherichia coli [8],42%
same,Activity,Escherichia coli [9],78%
same,Activity,[10],Active
same,remaining at 0.5 h,[11],99%
same,remaining at 1 h,[12],97%
same,Activity,Escherichia coli [13],54%
same,Activity,Escherichia coli [14],12%
same,Activity,Escherichia coli [15],84%
same,Activity,Escherichia coli [16],36%
same,Activity,Escherichia coli [17],46%
same,Activity,Escherichia coli [18],Active
same,remaining at 0.75 h,[19],98%
same,Activity,Escherichia coli [20],22%
same,Activity,Escherichia coli [21],36%
same,Activity,Escherichia coli [22],58%
same,Activity,Escherichia coli [23],58%
same,Activity,Escherichia coli [24],64%
same,Activity,Escherichia coli [25],4%
